# Experimental data from ChEMBL document CHEMBL1156983, “Modulation of cell surface expression of nonactivated cholecystokinin receptors using bivalent ligand-induced internalization” (J Med Chem, 2010).
# Activity calls are given as the source filed them. No cut-off for these calls is given here.
# How the values were obtained:
# Type in all cases: cell-based
# [1] = molecular target: T1, Gastrin/cholecystokinin type B receptor (Homo sapiens) (UniProt P32239); test: Induction of receptor internalization in YFP-tagged CCK2 receptor expressed in CHO cells
# T1 sequence (whole entry): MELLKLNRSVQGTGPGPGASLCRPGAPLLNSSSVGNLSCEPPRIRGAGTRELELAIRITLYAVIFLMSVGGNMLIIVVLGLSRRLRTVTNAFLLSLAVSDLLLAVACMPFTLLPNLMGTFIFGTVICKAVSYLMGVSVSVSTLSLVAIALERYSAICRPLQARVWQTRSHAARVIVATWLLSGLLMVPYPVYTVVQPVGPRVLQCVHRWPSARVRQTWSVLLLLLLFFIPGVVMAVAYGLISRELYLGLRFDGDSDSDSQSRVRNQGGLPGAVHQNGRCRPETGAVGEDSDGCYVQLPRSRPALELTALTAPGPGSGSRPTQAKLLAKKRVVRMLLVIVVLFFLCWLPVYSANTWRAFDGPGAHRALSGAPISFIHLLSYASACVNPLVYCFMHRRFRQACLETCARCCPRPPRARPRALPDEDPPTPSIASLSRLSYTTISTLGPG
# How it was run: (§1)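 CHO cells stably expressing YFP-tagged MOP or YFP-tagged CCK2 receptor on coverslips, washed in PBS with 0.08 mM CaCl2 and 0.1 mM MgCl2. Incubated with 100 nM ligand at 4 °C for 90 min, washed with ice-cold PBS, then warmed in 37 °C PBS for various times. Fixed with 2% paraformaldehyde; YFP localization imaged by epifluorescence.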
# [2] = molecular target: T1, Gastrin/cholecystokinin type B receptor (Homo sapiens); test: Induction of receptor internalization in YN-tagged CCK2 receptor expressed in CHO cells at 4 degC
# How it was run: (§2)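 CHO cells stably coexpressing YN-tagged CCK2 and YC-tagged MOP receptors on coverslips, washed with PBS containing 0.08 mM CaCl2 and 0.1 mM MgCl2. Incubated with 100 nM ligand at 4 °C for 90 min, washed with ice-cold PBS, then moved to prewarmed 37 °C PBS for various times. Fixed in 2% paraformaldehyde; reconstituted YFP fluorescence imaged by epifluorescence microscopy.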
# [3] = molecular target: Mu-type opioid receptor (Homo sapiens) (UniProt P35372); test: Induction of receptor internalization in YC-tagged mu opioid receptor expressed in CHO cells at 4 degC; settings: TDE = time-dependent effect; how it was run: as §2
# [4] = molecular target: T1, Gastrin/cholecystokinin type B receptor (Homo sapiens); test: Induction of receptor internalization in YN-tagged CCK2 receptor expressed in CHO cells after 90 mins; how it was run: as §2
# [5] = molecular target: Mu-type opioid receptor (Homo sapiens) (UniProt P35372); test: Induction of receptor internalization in YC-tagged mu opioid receptor expressed in CHO cells after 90 mins; how it was run: as §2
# [6] = molecular target: Mu-type opioid receptor (Homo sapiens) (UniProt P35372); test: Induction of receptor internalization in YFP-tagged mu opioid receptor expressed in CHO cells; how it was run: as §1
# Sequence of Mu-type opioid receptor (Homo sapiens) (P35372 whole entry): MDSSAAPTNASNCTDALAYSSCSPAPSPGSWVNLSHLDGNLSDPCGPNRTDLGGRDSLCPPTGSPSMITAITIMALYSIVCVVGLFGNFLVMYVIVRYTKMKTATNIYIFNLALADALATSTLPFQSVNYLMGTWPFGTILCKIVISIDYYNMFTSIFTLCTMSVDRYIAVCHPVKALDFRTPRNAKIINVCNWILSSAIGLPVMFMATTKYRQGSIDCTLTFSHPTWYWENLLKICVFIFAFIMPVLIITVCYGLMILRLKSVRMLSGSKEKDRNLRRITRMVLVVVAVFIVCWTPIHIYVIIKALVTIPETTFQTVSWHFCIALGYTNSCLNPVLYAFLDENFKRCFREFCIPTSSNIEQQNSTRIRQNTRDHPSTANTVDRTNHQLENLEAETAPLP
SMILES,Activity [2],Activity [3],Activity [4],Activity [5],further results
Cc1cccc(NC(=O)N[C@@H]2N=C(c3ccccc3)c3ccccc3N(C)C2=O)c1,–,–,–,–,Activity [1]: inactive
CN1C(=O)[C@H](NC(=O)Nc2cccc(OCCNC(=O)COCC(=O)NNC(=O)COCC(=O)N[C@H]3CC[C@@]4(O)C5Cc6ccc(O)c7c6[C@@]4(CCN5)[C@H]3O7)c2)N=C(c2ccccc2)c2ccccc21,Active,tde,Active,Active,–
C[C@@H](NC(=O)[C@@H](N)Cc1ccc(O)cc1)C(=O)NCC(=O)N(C)[C@@H](Cc1ccccc1)C(=O)NCCO,–,–,–,–,Activity ([6]; TDE = time-dependent effect): tde
CNC(=O)COCC(=O)NCCCCNC(=O)COCC(=O)N[C@H]1CC[C@@]2(O)C3Cc4ccc(O)c5c4[C@@]2(CCN3C)[C@H]1O5,–,–,–,inactive,Activity [6]: Active
CN1C(=O)[C@H](NC(=O)Nc2cccc(OCCNC(=O)COCC(=O)N[C@H]3CC[C@@]4(O)C5Cc6ccc(O)c7c6[C@@]4(CCN5)[C@H]3O7)c2)N=C(c2ccccc2)c2ccccc21,–,–,–,inactive,–
CN1C(=O)[C@H](NC(=O)Nc2cccc(OCCNC(=O)COCC(=O)NCCCCCCNC(=O)COCC(=O)N[C@H]3CC[C@@]4(O)C5Cc6ccc(O)c7c6[C@@]4(CCN5)[C@H]3O7)c2)N=C(c2ccccc2)c2ccccc21,Active,tde,Active,Active,–
CNC(=O)COCC(=O)NCCCCCCNC(=O)COCC(=O)NCCOc1cccc(NC(=O)N[C@@H]2N=C(c3ccccc3)c3ccccc3N(C)C2=O)c1,–,–,–,inactive,Activity [1]: Active
CN1C(=O)[C@H](NC(=O)Nc2cccc(OCCNC(=O)COCC(=O)NCCNC(=O)COCC(=O)N[C@H]3CC[C@@]4(O)C5Cc6ccc(O)c7c6[C@@]4(CCN5)[C@H]3O7)c2)N=C(c2ccccc2)c2ccccc21,Active,tde,Active,Active,–
